This passage reports Activity and Ki results from ChEMBL document CHEMBL1137381, “Biarylpyrazole inverse agonists at the cannabinoid CB1 receptor: importance of the C-3 carboxamide oxygen/lysine3.28(192) interaction” (J Med Chem, 2006).

For orientation: Ki means a dissociation constant, usually derived from enzyme kinetics or from competition with a known ligand.

Assay [1] addresses Cannabinoid receptor 1 (Rattus norvegicus) (UniProt P20272). Put plainly: Agonist activity against rat CB1 receptor expressed in superior cervical ganglion neurons assessed as increase in calcium ion current at 10 uM relative to control. It is filed as functional, tissue-based. The essentials: (§1)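 Rat SCG neurons nuclear-injected with N-terminally HA-tagged rat CB1 cDNA (100 ng/µL) plus EGFP marker plasmid, incubated overnight. Whole-cell voltage-clamp at 24-26 °C. Ca²⁺ current measured 10 ms into step to +5 mV, preceded by 50 ms prepulse to +80 mV. Test drug superfused alone, diluted from 10 mM DMSO stock. Current increase expressed as % of control amplitude; paired t-test.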

The target is the same in assay [2]. Put plainly: Agonist activity against rat CB1 receptor expressed in superior cervical ganglion neurons assessed as increase in calcium ion current at 1 uM relative to control. It is filed as functional, tissue-based. The method, boiled down:
as §1

The target is the same in assay [3]. The assay is described as follows: Antagonist activity against rat CB1 receptor expressed in superior cervical ganglion neurons assessed as block of WIN-55212-2-elicited calcium ion current inhibition at 1 uM relative to control. It is filed as functional, tissue-based. The arrangement: scale not given: the % may be the effect or the level left. The essentials:
(§2)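 SCG neurons from rat, nuclear-injected with HA-tagged rat CB1 cDNA, recorded after overnight incubation by whole-cell patch clamp at room temperature. Ca²⁺ currents isolated with TEA/TTX external solution and NMDG/EGTA pipette solution. WIN55,212-2 (1 µM) coapplied with test compound. Inhibition of Ca²⁺ current expressed as % of control amplitude, taken 10 ms after the step to +5 mV.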

Assay [4] deals with T1, Cannabinoid receptor 1 (Homo sapiens, UniProt P21554). The assay is described as follows: biochemical. It is filed as cell-based, HEK293.
The target in assay [5] is T1, Cannabinoid receptor 1. Put plainly: biochemical. It is filed as cell-based, HEK293. The source holds these as a separate data set.
The target of assay [6] is Cannabinoid receptor 1 (Rattus norvegicus) (UniProt P20272). Put plainly: Antagonist activity against rat CB1 receptor expressed in superior cervical ganglion neurons assessed as block of WIN-55212-2-elicited calcium ion current inhibition at 10 uM relative to control. It is filed as functional, tissue-based. The arrangement: scale not given: the % may be the effect or the level left. The essentials:
as §2

Assay [7] addresses T1, Cannabinoid receptor 1. Put plainly: biochemical. It is filed as cell-based, HEK293. The source holds these as a separate data set.

T1 sequence (P21554 whole entry): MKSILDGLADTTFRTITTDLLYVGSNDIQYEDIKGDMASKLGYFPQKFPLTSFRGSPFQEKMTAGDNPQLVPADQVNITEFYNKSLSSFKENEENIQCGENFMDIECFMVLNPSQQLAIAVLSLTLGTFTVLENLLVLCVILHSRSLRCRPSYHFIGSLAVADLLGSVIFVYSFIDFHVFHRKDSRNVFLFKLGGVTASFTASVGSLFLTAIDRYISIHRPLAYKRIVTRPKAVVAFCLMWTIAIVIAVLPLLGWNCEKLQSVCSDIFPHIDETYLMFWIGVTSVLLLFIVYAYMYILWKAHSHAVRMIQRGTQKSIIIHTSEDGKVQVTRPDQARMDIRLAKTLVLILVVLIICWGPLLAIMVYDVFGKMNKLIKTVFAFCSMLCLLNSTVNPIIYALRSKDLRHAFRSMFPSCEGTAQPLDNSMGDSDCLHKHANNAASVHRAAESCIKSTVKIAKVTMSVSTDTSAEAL
Chain of Cannabinoid receptor 1 (Rattus norvegicus) (P20272 whole entry, the tested form may be a part): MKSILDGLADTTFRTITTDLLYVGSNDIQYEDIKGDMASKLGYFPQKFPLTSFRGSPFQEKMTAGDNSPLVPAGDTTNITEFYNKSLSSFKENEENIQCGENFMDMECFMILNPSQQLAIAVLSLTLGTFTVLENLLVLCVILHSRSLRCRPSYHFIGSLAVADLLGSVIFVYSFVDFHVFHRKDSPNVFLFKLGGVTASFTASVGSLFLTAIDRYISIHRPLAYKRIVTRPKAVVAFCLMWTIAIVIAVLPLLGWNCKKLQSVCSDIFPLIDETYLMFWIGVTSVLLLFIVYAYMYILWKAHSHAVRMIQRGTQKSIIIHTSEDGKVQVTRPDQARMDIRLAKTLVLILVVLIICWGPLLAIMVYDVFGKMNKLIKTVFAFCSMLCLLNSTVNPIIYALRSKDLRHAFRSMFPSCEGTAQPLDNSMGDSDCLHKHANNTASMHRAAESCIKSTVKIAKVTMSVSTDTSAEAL

As for `Cc1c(C(=O)N(C)C2CCCCC2)nn(-c2ccc(Cl)cc2Cl)c1-c1ccc(Cl)cc1`, the Activity in assay [1] is 23.9%; in assay [2], 26.1%; in assay [3], -4.5%; in assay [6], -7%. The Ki in assay [4] was determined as 30 nM; in assay [5] it was 54 nM; in assay [7] it was 107 nM.

Turning to `Cc1c(C(=O)NN2CCCCC2)nn(-c2ccc(Cl)cc2Cl)c1-c1ccc(Cl)cc1`, the Activity in assay [2] is 46.6%; in assay [3] it was -4.8%.

Turning to `Cc1c(/C=C/N2CCCCC2)nn(-c2ccc(Cl)cc2Cl)c1-c1ccc(Cl)cc1`, the Activity was 13.9% in assay [1], 3.2% in assay [2], -2.5% in assay [3] and 0.7% in assay [6]. The Ki worked out at 213 nM in assay [4], 258 nM in assay [5] and 223 nM in assay [7].

For the molecule `Cc1c(/C=N/N2CCCCC2)nn(-c2ccc(Cl)cc2Cl)c1-c1ccc(Cl)cc1`, the figures for the Activity in assay [2] and in assay [3] were 11.5% and 2.6%, respectively. Also, the Ki in assay [4] stood at 17 nM; in assay [5] it was 57 nM; in assay [7], 19 nM.

Consider `Cc1c(/C=C/C2CCCCC2)nn(-c2ccc(Cl)cc2Cl)c1-c1ccc(Cl)cc1`, for which the results for the Activity in assay [2] and in assay [3] were 8.6% and 28.1%, respectively. The inhibitory constant (Ki) in assay [4] worked out at 31.3 nM; in assay [5], 85 nM; in assay [7] it was 60 nM.

With `Cc1c(C(=O)NC2CCCCC2)nn(-c2ccc(Cl)cc2Cl)c1-c1ccc(Cl)cc1`, the results for the Activity in assay [2] and in assay [3] were 35.2% and -3.8%, respectively. Moreover, the Ki is 1.8 nM in assay [4], 5 nM in assay [5] and 3.7 nM in assay [7].

Turning to `Cc1c(C(=O)c2cccc3ccccc23)c2cccc3c2n1[C@H](CN1CCOCC1)CO3`, the Activity in assay [2] amounted to 47.1%.
